# Measured values gathered from unrelated publications.
# Compare with care: the assays were run in different laboratories.
# Effect on: metabolic stability
# Species: human
SMILES,matrix,tested at,half-life
O=c1ccc2ccc(O)cc2o1,hepatocytes,1 µM,12.4 min
CSc1ncc(Br)c(C(=O)N[C@@H](CCC(=O)O)C(=O)N[C@@H](Cc2ccc3ccccc3c2)C(=O)N[C@@H](CC(C)C)C(=O)N[C@@H]2C[C@H]2c2ccccc2)n1,plasma,,1900 min
O=C1CC[C@H](N2Cc3cc(N4CCN(CC5CCN(c6ccc([C@@H]7c8ccc(O)cc8CC[C@@H]7c7ccccc7)cc6)CC5)CC4)ccc3C2=O)C(=O)N1,hepatocytes,1 µM,53.8 min
CCOc1ccc(NC(C)=O)cc1,liver microsomes,,67.1 min
CC1(CN)CCN(c2cnc3c(Sc4ccncc4Cl)n[nH]c3n2)CC1,liver microsomes,,36.7 min
COc1ccc([C@@H]2Sc3ccccc3N(CCN(C)C)C(=O)[C@@H]2OC(C)=O)cc1,liver microsomes,,53.5 min
Nc1ncnc2c1ncn2[C@@H]1O[C@H](CO)C[C@H]1O,liver microsomes,1 µM,12.3 min
O=c1ccc2ccc(O)cc2o1,liver microsomes,,1.85 min
CCOc1ccc2ccc(=O)oc2c1,hepatocytes,1 µM,11.4 min
O=c1ccc2cc(O)ccc2o1,liver microsomes,20 µM,63.5 min
CC(C)[N+](C)(CCOC(=O)C1c2ccccc2Oc2ccccc21)C(C)C,plasma,,25.8 min
CCC(CC)COC(=O)[C@H](C)N[P@](=O)(OC[C@@H]1C[C@@H](O)[C@H](n2cnc3c(N)nc(F)nc32)O1)Oc1ccccc1,liver microsomes,1 µM,1.42 min
CC(C)Oc1ccc(S(=O)(=O)c2ccc(Oc3cc(OCC(N)=O)c(C(=O)C(Cl)Cl)cc3[N+](=O)[O-])cc2)cc1,liver microsomes,20 µM,46.7 min
O=C(c1ccc(F)cc1)C1CCN(CCn2c(=O)[nH]c3ccccc3c2=O)CC1,liver microsomes,,35.4 min
CCC(CC)COC(=O)[C@H](C)N[P@@](=O)(OC[C@@H]1C[C@@H](O)[C@H](n2cnc3c(N)ncnc32)O1)Oc1ccccc1,liver microsomes,1 µM,0.67 min
